Paper PMC11439047 (Nature Communications, 2024)
Positions count from the first letter of the chain named.

Columns and labels:
P2X1 receptor D170A = target: T1, P2X1 receptor D170A (Homo sapiens, UniProt P51575, D170A); test: Calcium ion influx assay; format: cell-based
T1 sequence (P51575 1-399 D170A): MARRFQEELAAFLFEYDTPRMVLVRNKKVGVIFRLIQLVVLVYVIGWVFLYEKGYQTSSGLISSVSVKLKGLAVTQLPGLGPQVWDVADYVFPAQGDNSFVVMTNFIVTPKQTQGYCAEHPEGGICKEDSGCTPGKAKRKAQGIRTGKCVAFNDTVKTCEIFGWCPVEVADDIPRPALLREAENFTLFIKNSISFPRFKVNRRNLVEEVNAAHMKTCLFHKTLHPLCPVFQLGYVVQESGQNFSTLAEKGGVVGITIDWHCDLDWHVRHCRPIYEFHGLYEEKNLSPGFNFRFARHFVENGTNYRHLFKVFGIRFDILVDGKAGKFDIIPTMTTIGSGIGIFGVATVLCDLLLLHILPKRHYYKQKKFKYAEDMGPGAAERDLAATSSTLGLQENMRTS
Procedure, shortened: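 Tetracycline-induced (150 ng/mL, 2 days) stable HEK293 Flp-In T-REx cells at 15,000 cells/well, loaded with Fluo-8 for 1 h at 37 °C in probenecid-containing HEPES buffer, pH 7.4. Then 30 min buffer incubation, 20 s baseline, agonist addition and 2 min reading (ex 485/em 525 nm). Max-minus-min fluorescence normalised to 10 µM ionomycin, rescaled 0–100. Constrained four-parameter fit; EC50 per experiment; four independent experiments, triplicate.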

P2X1 receptor M214A = target: T2, P2X1 receptor M214A (Homo sapiens, UniProt P51575, M214A); test: Saturation radioligand binding with [3H]-α,β-methylene ATP
T2 sequence (P51575 1-399 M214A): T1 sequence (P51575 1-399 D170A) with A170D, M214A

P2X1 receptor E122A = target: T3, P2X1 receptor E122A (Homo sapiens, UniProt P51575, E122A); test: as above
T3 sequence (P51575 1-399 E122A): T1 sequence (P51575 1-399 D170A) with E122A, A170D

P2X1 receptor E282A = target: T4, P2X1 receptor E282A (Homo sapiens, UniProt P51575, E282A); test: Saturation radioligand binding with [3H]-α,β-methylene ATP
T4 sequence (P51575 1-399 E282A): T1 sequence (P51575 1-399 D170A) with A170D, E282A
Procedure, shortened: (§1)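 Whole HEK293 Flp-In T-REx cells stably expressing receptor, tetracycline-induced (150 ng/ml, 2 days), 15,000 cells/well, washed in HEPES binding buffer pH 7.4 with Ca2+/Mg2+. Increasing [3H]-α,β-methylene ATP added, 3 h room temperature with gentle agitation; non-specific binding with 10 μM ATP. Ice-cold 0.9% NaCl washes, scintillation counting (CCPM). Specific binding fitted one-site; values above 300 nM termed not defined.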

P2X1 receptor L218T = target: T5, P2X1 receptor L218T (Homo sapiens, UniProt P51575, L218T); test: as above
T5 sequence (P51575 1-399 L218T): T1 sequence (P51575 1-399 D170A) with A170D, L218T
Procedure, shortened: as §1

P2X1 receptor F188L = target: T6, P2X1 receptor F188L (Homo sapiens, UniProt P51575, F188L); test: as above
T6 sequence (P51575 1-399 F188L): T1 sequence (P51575 1-399 D170A) with A170D, F188L
Procedure, shortened: as §1

Nc1ncnc2c1ncn2[C@@H]1O[C@H](COP(=O)(O)CP(=O)(O)OP(=O)(O)O)[C@@H](O)[C@H]1O [α,β-methylene ATP] was tested, and the “fold decrease in potency compared to WT-P2X1” value (P2X1 receptor D170A) was 58 fold, the “binding affinity compared to WT-P2X1” value (P2X1 receptor M214A) was “beyond the threshold that could be accurately measured” and the “binding affinity compared to WT-P2X1” value (P2X1 receptor E122A) was “beyond the threshold that could be accurately measured”. For the same compound, the “binding affinity compared to WT-P2X1” value (P2X1 receptor E282A) was “similar”, the “binding affinity compared to WT-P2X1” value (P2X1 receptor L218T) was “similar” and the “binding affinity compared to WT-P2X1” value (P2X1 receptor F188L) was “similar”.
